Square brackets hold non-standard residues; d marks the D form. Ends that are not written are not given here. * marks the point of attachment. Biotin = O=C1N[C@H]2[C@H](CS[C@H]2CCCCC(=O)*)N1; pS = N[C@@H](COP(=O)(O)O)C(=O)O

For experiment [1], the target named is biotinylated STARD3 FFAT peptide (residues 200-216), pS209 + pS213 (human). Put plainly: SPR. On the technique in general: Surface plasmon resonance follows binding to a sensor surface in real time, without labels.
Experiment [2] deals with biotinylated STARD3 FFAT peptide (residues 200-216), pS209 (human). Put plainly: SPR.
For experiment [3], the target named is T1, recombinant MSP domain of VAP-A (8-212), C-terminal His6 (human, UniProt Q9P0L0 8-212).
T1 sequence (looked up): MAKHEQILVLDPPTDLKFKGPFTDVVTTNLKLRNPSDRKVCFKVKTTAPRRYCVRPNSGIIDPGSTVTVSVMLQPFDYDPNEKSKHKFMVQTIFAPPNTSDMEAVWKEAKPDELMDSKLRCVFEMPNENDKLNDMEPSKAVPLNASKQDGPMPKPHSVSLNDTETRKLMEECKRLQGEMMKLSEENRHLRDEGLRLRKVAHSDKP
Put plainly: pull-down.

Experiment [4] has as its target recombinant MSP domain of VAP-B K43L (human, UniProt O95292 1-210, K43L). Put plainly: pull-down.
Experiment [5] concerns the target recombinant MSP domain of VAP-B (1-210), C-terminal His6 (human, UniProt O95292 1-210). Put plainly: pull-down.
Experiment [6] concerns the target T2, recombinant MSP domain of MOSPD2 K363L (human, UniProt Q8NHP6 282-490, K363L).
T2 sequence (looked up): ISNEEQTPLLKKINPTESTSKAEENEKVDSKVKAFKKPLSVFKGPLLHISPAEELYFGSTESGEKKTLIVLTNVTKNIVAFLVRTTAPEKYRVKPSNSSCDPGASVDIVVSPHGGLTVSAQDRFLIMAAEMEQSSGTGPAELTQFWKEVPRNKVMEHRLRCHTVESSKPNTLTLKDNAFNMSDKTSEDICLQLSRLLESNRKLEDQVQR
Put plainly: pull-down.

Experiment [7] deals with T3, recombinant MSP domain of VAP-A K50L (human, UniProt Q9P0L0 8-212, K50L).
T3 sequence (looked up): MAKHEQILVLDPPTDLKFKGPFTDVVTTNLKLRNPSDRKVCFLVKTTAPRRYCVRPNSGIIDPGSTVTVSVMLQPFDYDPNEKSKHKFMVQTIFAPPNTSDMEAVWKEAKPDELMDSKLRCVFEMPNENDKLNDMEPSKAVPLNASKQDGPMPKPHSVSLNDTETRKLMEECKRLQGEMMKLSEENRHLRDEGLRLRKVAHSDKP
Put plainly: pull-down.

In experiment [8] the target is T4, recombinant MSP domain of MOSPD2 (282-490), C-terminal His6 (human, UniProt Q8NHP6 282-490).
T4 sequence (looked up): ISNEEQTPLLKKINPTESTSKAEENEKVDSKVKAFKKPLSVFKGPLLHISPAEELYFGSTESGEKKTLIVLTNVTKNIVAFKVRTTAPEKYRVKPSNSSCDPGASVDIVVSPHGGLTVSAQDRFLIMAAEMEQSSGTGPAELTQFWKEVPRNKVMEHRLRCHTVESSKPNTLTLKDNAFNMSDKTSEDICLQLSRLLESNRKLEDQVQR
Put plainly: pull-down.

In experiment [9] the target is T1, recombinant MSP domain of VAP-A …. Put plainly: crystal structure.
Experiment [10] deals with T5, recombinant MSP domain of MOSPD2 (315-445) (human, UniProt Q8NHP6 315-445).
T5 sequence (looked up): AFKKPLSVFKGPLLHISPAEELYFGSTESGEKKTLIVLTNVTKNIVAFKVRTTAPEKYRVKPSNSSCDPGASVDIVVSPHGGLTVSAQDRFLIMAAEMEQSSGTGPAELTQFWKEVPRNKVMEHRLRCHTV
Put plainly: crystal structure.

Experiment [11] is described as follows: DHE transport assay between liposomes. The experiment is classed as biochemical. As to conditions: per cSTD3; absence of functional VAP; 37°C; n = 4. The method, boiled down: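 LA liposomes (DOPC, 3 mol% MPB-PE; 62.5 µM total lipids final) were preincubated 5 min with 475 nM cSTD3 or pS209 cSTD3 in TN3 buffer (50 mM Tris-HCl pH 8, 75 mM NaCl) at 37°C with stirring. Read-out was DNS-PE emission at 525 nm with excitation at 310 nm. Transport was expressed as mol% DHE = 10×(F−F0)/(Fmax−F0), with F0 set by 10 mM methyl-β-cyclodextrin.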

recombinant MSP domain of VAP-B K43L, sequence (O95292 1-210 K43L): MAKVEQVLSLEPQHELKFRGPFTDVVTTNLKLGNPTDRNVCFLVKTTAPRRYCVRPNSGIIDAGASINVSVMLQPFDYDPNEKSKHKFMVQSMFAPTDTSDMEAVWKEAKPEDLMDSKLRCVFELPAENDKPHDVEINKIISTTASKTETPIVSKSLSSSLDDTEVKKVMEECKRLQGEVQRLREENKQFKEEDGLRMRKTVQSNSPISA
recombinant MSP domain of VAP-B (1-210), C-terminal His6, sequence (O95292 1-210): as the sequence (O95292 1-210 K43L) above, with L43K counted along it

On to “recombinant MSP domain of MOSPD2 (282-490), C-terminal His6 (from UniProt Q8NHP6 282-490) (domain or fragment)”, for which the Kd in experiment [1] came to 0.35 µM; in experiment [2] it was 1.1 µM.
In experiment [2], “recombinant MSP domain of VAP-A (8-212), C-terminal His6 (from UniProt Q9P0L0 8-212) (domain or fragment)” had a Kd of 5.6 µM.
Molecule “recombinant MSP domain of VAP-B (1-210), C-terminal His6 (from UniProt O95292 1-210) (domain or fragment)” came in with a Kd in experiment [2] of 7.1 µM.

B1: biotinylated ORP1 FFAT peptide (residues 469-485) (peptide)
peptide: Biotin-GAMRSILSEDEFYDALSDSES
B1: the binding result in [3], in [4], in [5], in [6], in [7] and in experiment [8] was “binds” each time.

B2: phosphorylated FFAT peptide of STARD3 used for crystallisation with VAP-A (GALpSEGQFYpSPPEpSFAG) (peptide)
peptide: GAL[pS]EGQFY[pS]PPE[pS]FAG
B2: the binding result in experiment [9] is given as “binds”.

B3: phosphorylated FFAT peptide of STARD3 used for crystallisation with MOSPD2 (CLFSGALpSEGQFYpSPPEpSFAG) (peptide)
peptide: CLFSGAL[pS]EGQFY[pS]PPE[pS]FAG
Turning to B3, the binding result in experiment [10] is listed as “binds”.

B4: cSTD3 (protein)
chain: CLFSGALSEGQFYSPPESFAGSDNESDEEVAGKKSFSAQEREYIRQGKEATAVVDQILAQEENWKFEKNNEYGDTVYTIEVPFHGKTFILKTFLPCPAELVYQEVILQPERMVLWNKTVTACQILQRVEDNTLISYDVSAGAAGGVVSPRDFVNVRRIERRRDRYLSSGIATSHSAKPPTHKYVRGENGPGGFIVLKSASNPRVCTFVWILNTDLKGRLPRYLIHQSLAATMFEFAFHLRQRISELGARA
modifications: left off: GST, N-terminal, cleaved
As for B4, the “Initial DHE transport rate” value in [11] is on record as 10.45 DHE molecules/min.

B5: biotinylated STARD3 FFAT peptide (residues 200-216), pS209 + pS213 (peptide)
peptide: Biotin-GAMRGALSEGQFY[pS]PPE[pS]FAG
On to B5, for which the binding result in experiment [6] is recorded as “binds”.

For orientation: Kd means the concentration at which binding is half-saturated.

The values are drawn from PMC7705450 (The EMBO Journal, 2020).
